# Assay outcomes from PubChem.
# GPR7 antag: antagonists of human GPR7 (neuropeptides B/W receptor 1) | P48145 | GPR7-expressing cells, fluorescence antagonist assay | inhibition, % at 4.4 µM | 290,000 compounds, 1.1% hits | AID 1861; in the data active = inhibition above about 16%, passing the limit was not always enough;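 note: cells stimulated with the agonist NPW; 0% = agonist with vehicle and 100% = vehicle without agonist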
# Target sequence (P48145 whole entry, looked up): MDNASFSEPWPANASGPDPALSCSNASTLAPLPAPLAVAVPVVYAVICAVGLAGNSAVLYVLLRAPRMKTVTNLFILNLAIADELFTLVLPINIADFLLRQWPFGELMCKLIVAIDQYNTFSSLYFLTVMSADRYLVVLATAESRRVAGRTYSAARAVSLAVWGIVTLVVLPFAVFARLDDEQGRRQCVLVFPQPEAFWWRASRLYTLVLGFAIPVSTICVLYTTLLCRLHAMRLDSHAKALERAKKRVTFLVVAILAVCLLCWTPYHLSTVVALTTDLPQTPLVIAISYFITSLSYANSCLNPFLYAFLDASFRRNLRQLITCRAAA
# TAAR1 antag: human TAAR1 antagonism | 360,000 compounds, 1.5% hits | CHO RD-HGA16 TAAR1, Fluo-8 calcium fluorescence, antagonist | inhibition, % at 3 µM;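 active = inhibition above a per-plate cutoff, the mean inhibition of test compounds on that plate plus 3 SD, cut at about 49% in these data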;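 note: 0% = DMSO plus EC80 beta-PEA response and 100% = DMSO alone without agonist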
#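 Assay system: CHO-derived RD-HGA16 cells stably expressing human TAAR1 plus Gα16. Timing: 140 s kinetic read after compound, 140 s after agonist. Technique: kinetic Fluo-8 calcium fluorescence measurement. Measure: % inhibition of agonist calcium response.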
# OX1R antag-1: human HCRTR1 antagonism. O43613. CHO/OX1R cells, Fluo-8 calcium fluorescence, orexin A. inhibition, % at 5 µM. 330,000 compounds, 0.43% hits. AID 434989;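 active = inhibition above its plate's threshold, mean inhibition of all tested compounds on the plate plus 3 SD, cut at about 37% in these data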;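 note: 0% = orexin A challenge wells and 100% = SB-334867-A antagonist wells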
# CHO parental Ca: counter-screen: ATP calcium response change in parental CHO cells; parental CHO-K1, ATP-induced calcium, Fluo-8 fluorescence; inhibition, % at 5.6 µM; 330,000 compounds, 0.63% hits; AID 463079;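 active = inhibition above that plate's mean sample inhibition plus 3 SD, cut at about 26% in these data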;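 note: 0% = ATP-challenged DMSO wells and 100% = DMSO wells without ATP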
#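 Assay system – parental CHO cells · Reagent – ATP stimulus · Detection – intracellular calcium via Fluo-8 no-wash fluorescent dye · Evaluation – percent inhibition of ATP-evoked calcium rise, normalized to controls · Controls – ATP wells versus no-ATP DMSO wells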
# OX1R antag-2: blocks the human orexin 1 receptor; O43613; OX1R-expressing cells, FRET antagonist read-out; inhibition, % at 6.6 µM; 330,000 compounds, 1.8% hits; AID 485270; in the data active = inhibition mostly above about 38%, no sharp cut-off; inactive = mostly below about 40%;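 note: 0% = agonist challenge alone and 100% = reference antagonist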
# TAAR1 ag: human TAAR1 agonism; Q96RJ0; CHO RD-HGA16 TAAR1, Fluo-8 calcium fluorescence; vehicle wells 0%, saturating PEA agonist 100%; activation, % at 3 µM; 360,000 compounds, 0.99% hits;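 active = activation above the mean activation of all test compounds in the run plus 3 SD, cut at about 38% in these data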
#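 Assay system: CHO-derived RD-HGA16 cells with stable Gα16 and human TAAR1; timing: 17-24 h seeding, 75 min 37 °C dye, 30 min RT; read-out: % activation from peak over basal fluorescence ratio, DMSO-to-PEA scaled; measured by: kinetic Fluo-8 calcium fluorescence; benchmarks: low control DMSO, high control PEA (EC100); doses: 3 µM single concentration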
# * marks the source's active call; other numbers are inactive results; · = no result given. Rows were chosen to be rich in hits. Some 4.6% of all compounds tested hit in one or more screens of this group.
SMILES,GPR7 antag,TAAR1 antag,OX1R antag-1,CHO parental Ca,OX1R antag-2,TAAR1 ag
COc1cc2[nH]c(C(=O)Nc3ccc(F)cc3)cc2c(OC)c1OC,6,9,-24,-15,38,10
CN(C)/C(=N\S(=O)(=O)c1ccccc1)c1ccc(F)cc1,0,-6,-12,3,2,2
CCOC(=O)c1cc(-c2ccncc2)nc2c1c(C)nn2C,-2,-30,-33,-15,16,2
Cc1nc(Nc2ccc(C(=O)O)cc2)nc(Nc2ccc(C(=O)O)cc2)c1[N+](=O)[O-],-11,3,-2,1,42*,10
C/C(=N\Nc1ccc(S(N)(=O)=O)cc1[N+](=O)[O-])c1ccco1,-11,3,8,16,41*,-3
COc1cc(/C=N/NC(=O)c2ccccn2)ccc1OC(=O)c1ccc(Br)cc1,-17,40,-7,13,6,2
O=C(c1ccc([N+](=O)[O-])s1)N1CCN(c2ccccn2)CC1,4,6,-5,1,46*,0
COc1ccc(C(=O)Nc2cc3c(cc2OC)CCCC3)cc1Br,-11,9,9,31*,72*,13
C[C@]12C[C@H](O)[C@@H]3c4ccc(O)cc4CCC3[C@@H]1CCC2=O (some centres undefined),-11,-17,-10,-2,14,1
COc1cc(/C=N/NC(=O)c2cc3c(ccc4ccccc43)o2)cc(OC)c1O,5,33,7,-9,53*,9
COc1ccc(Cl)cc1N1C(=O)C2CCCN2C1c1ccc(F)c(F)c1 (centres undefined),16*,-24,-16,-27,10,-2
Cc1ccc2nc(N(CCCN(C)C)C(=O)COc3ccc(Cl)cc3)sc2c1,-7,10,-12,-2,1,45*
CCc1nnc(NC(=O)CN2CCN(c3ccccc3F)CC2)s1,3,-8,-13,1,14,1
COc1cc(C(=S)N2CCOCC2)cc(OC)c1OC(=O)c1cccc(C)c1,-11,-5,21,-16,66*,-1
COc1ccc(CCNC(=O)COC(=O)/C=C/c2ccc3c(c2)OCO3)cc1,·,7,-21,32*,20,8
COc1ccc([C@H]2C[C@@H](n3cc(-c4ccc(F)cc4)nn3)[C@H](O)CN2CC2CCCCC2)cc1,·,6,·,·,·,0
O=C1CN(S(=O)(=O)c2ccc(Cl)cc2)CC(=O)N1CCc1ccccc1,0,56*,-15,-12,15,9
Cc1cc(C(=O)NC2CCCc3c2cnn3-c2ccc(C(C)(C)C)cc2)nn1C (centres undefined),10,4,9,51*,23,-2
CCN(CC)C(c1ccc(C)cc1)c1nnnn1C1CCCCC1 (centres undefined),-2,11,-37,26*,25,-1
Cc1cc([N+](=O)[O-])nn1CC(=O)N/N=C/c1ccc(O)cc1O,-10,-1,-2,-6,19,9
OC(CNc1ccccc1)COc1ccc(OCC(O)CNc2ccccc2)cc1 (centres undefined),24,34,40,50*,40,27
Cc1nn(C)c(Cl)c1CN1CCCC(CO)(Cc2ccccc2)C1 (centres undefined),-2,-6,-21,-15,7,3
CC(C)NC(=O)CCn1nc(-c2ccc(Cl)cc2)c2ccccc2c1=O,5,15,-13,-14,13,0
CCOc1ccccc1-c1nc2c(C(C)(C)C)nn(C)c2c(=O)[nH]1,6,·,-1,0,26,·
COc1ccccc1CCNC(=O)c1ccoc1C,12,16,-25,-14,9,40*
SMILES,GPR7 antag,TAAR1 antag,OX1R antag-1,CHO parental Ca,OX1R antag-2,TAAR1 ag
O=C(CCCN1C(=O)c2ccccc2C1=O)NCCN1C(=O)S/C(=C\c2cccs2)C1=O,3,37,-20,-28,66*,10
CC(C)Cn1cnc2c(c1=O)c1nc3ccccc3nc1n2Cc1ccc2c(c1)OCO2,-6,·,·,·,·,·
CC(C)C1C(C#N)=C(N)Oc2n[nH]c(-c3ccc4ccccc4c3)c21 (centres undefined),-8,32,42,34*,-4,22
Cc1cc(C)cc(OCC(=O)OCC(=O)c2ccc3c(c2)NC(=O)CO3)c1,-9,17,7,38*,24,19
O=C(COc1ccc2ccc(=O)oc2c1)Nc1ccc(N2CCCCC2)cc1,·,-18,-17,-7,3,5
CC(=O)OC[C@]12CC[C@H]3[C@@](C)(CC[C@H]4C(C)(C)CCC[C@]34C)[C@@H]1C[C@H](C1=CC(=O)O[C@@H]1OC(C)=O)O2,·,·,19,64*,0,·
CCOC(=O)C1CCN(C(=O)COC(=O)CSc2ccc(C(N)=O)cc2[N+](=O)[O-])CC1,-10,-1,-11,-5,55*,0
CN(CCc1ccccc1)C(=O)c1ccc(NC(=O)Cc2ccc(NC(=O)C3CCCN(C(=O)CCc4ccccc4)C3)cc2)cc1 (centres undefined),·,8,·,·,·,1
O=C(NNc1ccccc1[N+](=O)[O-])Nc1ccccc1,-1,·,-20,-4,13,·
Cc1c(NS(=O)(=O)c2cccc(C(=O)Nc3cccc(F)c3)c2)c(=O)n(-c2ccccc2)n1C,·,-2,·,·,·,2
CCCn1c(=O)c(C(=O)NCCc2ccc(Cl)cc2)c(O)c2ccccc21,-23,-1,·,·,·,0
CC(=O)Oc1c(C)c(=O)n(C)c2ccccc12,10,14,-13,-11,7,0
COc1cccc(NC(=O)Cn2nnc(-c3ccccc3N)n2)c1,-3,-1,-12,-6,8,6
O=C(Nc1ccccc1)C1CCCN1S(=O)(=O)c1ccc(Br)cc1 (centres undefined),-14,-30,16,-12,64*,0
CCC(=O)N1CCc2cc(S(=O)(=O)N(CC)c3cccc(C)c3)ccc21,-9,17,-13,-9,7,9
COc1ccc(C2=NOC(Cn3nc(-c4ccccc4)cc3C(=O)NCc3cccs3)C2)cc1 (centres undefined),·,42,25,4,14,12
COc1ccc(NC(=O)CSc2nnc(C)n2C2CC2)cc1S(=O)(=O)N1CCOCC1,·,-14,-4,-3,-1,1
COC(=O)/C(=C\c1ccc([N+](=O)[O-])o1)NC(=O)c1ccccc1,5,18,-4,2,69*,1
COc1cc(-c2cc(NC(C)=O)c3ncc(-c4ccccc4)n3c2)cc(OC)c1OC,·,49*,·,·,·,3
COC(=O)CSc1nc2c(c(-c3ccco3)c1C#N)CCCC2,-8,·,-32,-26,40,·
